Read-outs that look alike come from different tables or passages of the source. Marks after values point to notes of the source that are not given here. Numbered stars: 1 amine (or outer) side, 2 acyl side, 3 side chain; on linkers, the order of the positions; unused ones are H or OH. Bridge positions count the residues as written; N and C are the ends. Square brackets hold non-standard residues; d marks the D form. Peptide text beside a SMILES is read from it. * marks the point of attachment. hTyr(3S-OH,4S-OH,3'-OSO3H) = N[C@H](C(=O)O)[C@H](O)[C@@H](O)c1ccc(O)c(OS(=O)(=O)O)c1; Orn(4R-OH,5R-OH) = O=C([C@H](C[C@@H](O)[C@@H](O)N[*:3])N[*:1])[*:2]; Pro(3S-OH,4S-Me) = C[C@H]1CN[C@H](C(=O)O)[C@H]1O; X1 = CCCCCOc1ccc(-c2cc(-c3ccc(C(=O)*)cc3)no2)cc1; Gln(3R-OH) = NC(=O)C[C@@H](O)[C@H](N)C(=O)O; Hyp = O=C(O)[C@@H]1C[C@@H](O)CN1
Tests used:
[1] = Micafungin serum fraction unbound by equilibrium dialysis; type: in vitro ADME; details: human, pH 7.4
Summary of the method: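 Serum from neonates (23–40 wk gestation, postnatal 1–52 days, 0.6–3.5 kg; n=6) or adults (n=6) spiked with 10 μM test compound. Dialysed against an equal volume of 100 mM sodium phosphate, pH 7.4, for 4.5 hr at 37°C with 100 rpm shaking. Both sides quantified by HPLC-fluorescence (ex 273/em 464 nm) with diclofenac internal standard and matrix-matched calibration. fu = buffer/serum concentration.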

[2] = cited from earlier work
[3] = cited from earlier work; remark: listed apart in the source
[4] = adult; well-stirred model, fu 0.004, QH 21 ml/min/kg; ref Yanni et al. [8]; cited from earlier work
[5] = system: sandwich-cultured human hepatocytes; details: cited from earlier work
[6] = human adult, ref Yanni et al. [8]

CCCCCOc1ccc(-c2cc(-c3ccc(C(=O)N[C@H]4C[C@@H](O)[C@@H](O)NC(=O)[C@@H]5[C@@H](O)[C@@H](C)CN5C(=O)[C@H]([C@H](O)CC(N)=O)NC(=O)[C@H]([C@H](O)[C@@H](O)c5ccc(O)c(OS(=O)(=O)O)c5)NC(=O)[C@@H]5C[C@@H](O)CN5C(=O)[C@H]([C@@H](C)O)NC4=O)cc3)no2)cc1 [Micafungin] (X1-[Orn(4R-OH,5R-OH)]T[Hyp][hTyr(3S-OH,4S-OH,3'-OSO3H)][Gln(3R-OH)][Pro(3S-OH,4S-Me)]; lactam 1-C)
fraction unbound at 4.5 hr, 10 μM ([1]; serum from adults): 0.004
fraction unbound at 4.5 hr, 10 μM ([1]; serum from neonates): 0.033
Observed Biliary Cl [2, 6]: 0.160 mL/min/kg
Observed Plasma Cl [2, 6]: 0.229 mL/min/kg
Observed Plasma Cl ([2]; human neonate, ref Heresi et al. [5]): 0.622 ^# ml/min/kg
share of plasma clearance that occurs via biliary elimination of the parent drug ([2]; pharmacokinetic studies with 14C-micafungin): approximately 90%
plasma protein binding ([3]; in humans and animals): > 99%
binding to plasma proteins ([3]; stated in abstract, no reference given): > 99.5%
Calculated Biliary Cl [4]: 0.101 ± 0.062 mL/min/kg
Calculated Plasma Cl [4]: 0.175 ± 0.012 mL/min/kg
Intrinsic Biliary Cl ([5]; adult, sandwich-cultured human hepatocytes, B-CLEAR, ref Yanni et al. [8]): 14 ± 9 µL/min/mg
Intrinsic Accumulation Cl ([5]; adult, sandwich-cultured human hepatocytes, ref Yanni et al. [8]): 24 ± 2 µL/min/mg
In vitro intrinsic accumulation Cl ([5]; sandwich-cultured human hepatocytes from adult liver donors, no albumin): 23.5 ± 1.6 µL/min/mg

Caspofungin
clearance in neonates (< 3 months) compared to older children (2-11y) ([2]; human): significantly lower
unbound fraction in blood [3]: about 3.5%
